# CFTR F508del cor: correctors of CFTR F508del function in bronchial epithelial cells | CFBE cells, YFP halide quenching; stimulated with forskolin plus potentiator P3; % fluorescence drop versus neutral controls | activity (quench increase), % at 7.58 µM | 0.36% of 350,000 active;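 active = mean added fluorescence quench of at least 8% versus neutral control, with both replicates also reaching 8%; inconclusive = only one of the mean or replicate conditions met; inactive = mean below 8% and not both replicates reaching 8%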;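 also: cells transiently co-express mutant CFTR-F508del with the halide-sensitive YFP; corrector assay measuring rescue of mutant channel to the surface after 24 h compound exposure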
# Cneo AK release: causes C. neoformans cell lysis | lysis activity, % at 15 µM | 0.2% of 360,000 active | adenylate kinase release luminescence, 4 h; normalised: neutral wells 0, clomiphene wells 100 | AID 651654;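 active = mean lysis activity across replicates of at least 80%, whatever share of replicates individually reach that level; inactive = mean lysis activity below 80%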
#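 read-out = cell lysis signal | test system = log-phase Cryptococcus neoformans yeast cells | input = cells at 5 × 10^6 per mL | medium = fresh YPD growth medium | signal = luminescent adenylate kinase detection reagent | timing = 4 h at 37 °C static, read 1 h later | dosing = single dose | controls = Clomiphene as positive lysis control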
# CaV13 ICDI inh: Disruptors of the CACNA1D IQ motif to Ca2+-dependent inactivation inhibitor domain association, primary screening, Förster resonance energy transfer in intact living …; 0.098% of 340,000 active; inhibition, % at 12.3 µM; HEK cells, CFP/YFP FRET ICDI-IQ, plate reader, 10 min; percent FRET-ratio fall versus neutral wells; AID 743397;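 active = mean replicate inhibition of at least 30% and at least 1% of replicates passing that level; inconclusive = only one of the two criteria is met; inactive = neither criterion is met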;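 also: 0% = median of the neutral control wells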
# Ecoli rRNA inh: selective bacterial rRNA inhibition in E. coli | E. coli WT GFP vs humanized-ribosome RFP mutants, fluorescence, 24 h; stronger effect = lower value; DMSO median 0, no signal -100 | GFP signal change (wild-type ribosome), % (no concentration beside the values) | 1.6% of 350,000 active;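 active = significant combined selectivity score with lowered wild-type GFP, culture density cut under 30%, mutant RFP and density less affected; inactive = any of these conditions unmet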
# * hit, by the source's call; ? = inconclusive; . = not tested or not shown. This is a sample that favours compounds with a hit; in the whole collection about 1.7% have one here.
SMILES,CFTR F508del cor,Cneo AK release,CaV13 ICDI inh,Ecoli rRNA inh
CC(C)c1ccc2oc(=O)cc(CN3CCCCC3)c2c1,2,6,-4,-21*
Cc1cccc(Nc2nnc(-c3ccc(N4CCOCC4)c([N+](=O)[O-])c3)c3ccccc23)c1,1,-2,-1,-32*
CN(CCOc1ccc(Cl)cc1)C(=O)c1cccc(S(=O)(=O)N2CCN(c3ccccc3)CC2)c1,8.6*,-1,-6,-8
Cc1ccccc1Nc1c(-c2ccccn2)nc2ccccn12,3,11,-4,-54*
COc1ccc(C2CC(c3cccs3)=NN2S(C)(=O)=O)cc1 (stereo not drawn),0,0,1,1
C[C@H]1CN([C@@H](C)CO)C(=O)c2cccc(NC(=O)Nc3ccccc3)c2O[C@@H]1CN(C)Cc1ccc(Cl)c(Cl)c1,1,0,.,-4
Cn1c(=O)c([N+](=O)[O-])c(NCc2ccccc2Cl)c2ccccc21,-2,.,-22,-29*
Cc1ccc(S(=O)(=O)N[C@H](C(=O)OCC(=O)NC(=O)Nc2ccc3c(c2)OCCO3)C(C)C)cc1,.,.,-5,.
CC(=O)N[C@H]1CC[C@@H](CCNC(=O)C2CCC2)O[C@H]1CO,0,112*,.,2
CN1C(=O)C(CC(=O)NCCc2ccccc2)N(NC(=O)c2cccc(F)c2)C1=S (stereo not drawn),0,1,-3,-16*
CC(C)CC#Cc1ccc2c(c1)O[C@@H](CN(C)C(=O)Nc1ccccc1)[C@@H](C)CN([C@H](C)CO)S2(=O)=O,3,-3,.,2
CN(C)C1=NCC(CSC(=N)N)S1 (stereo not drawn),2,0,0,-37*
CC(C)c1cn(CC[C@@H]2CC[C@H](NC(=O)C3CC3)[C@H](CO)O2)nn1,0,-12,.,-2
O=C(COc1ccc(Br)cc1)NNC(=O)c1cc(S(=O)(=O)N2CCOCC2)ccc1Cl,2,-1,-4,-19*
CNC(=O)C[C@H]1CC[C@H]2[C@@H](COC[C@H](O)CN2C(=O)c2ccc3c(c2)OCO3)O1,1,1,.,3
CCCC(=O)Nc1ccc2c(c1)C(=O)N(C)C[C@H](OC)[C@H](C)CN(Cc1ccc(F)cc1)[C@@H](C)CO2,-1,.,.,-5
COc1ccc(-c2cc(C(F)F)n3ncc(C(=O)N4CCc5ccccc54)c3n2)cc1,14*,1,-5,7
CO[C@H]1CN(C)C(=O)c2ccc(NS(C)(=O)=O)cc2OC[C@@H](C)N(Cc2nccs2)C[C@@H]1C,-1,-2,.,-1
CCC(=O)NC(=S)Nc1ccc(NC(=O)c2ccccc2[N+](=O)[O-])cc1,.,9,-5,-22*
O=C(c1ccc(Oc2cc(Cl)cc(Cl)c2)o1)N1CCCCC1,2,1,-6,-49*
COc1cc(/C=C(\CC(=O)O)c2nc3ccccc3s2)ccc1OCC(=O)Nc1ccccc1F,18*,0,-6,-25*
C[C@H]1CCCCO[C@H](CN(C)CC2CCCCC2)[C@@H](C)CN([C@@H](C)CO)C(=O)c2cc(NC(=O)Nc3ccc(F)cc3)ccc2O1,-2,2,.,-24
CCC(=O)c1ccc(OCCn2cnc3ccccc32)cc1,-3,.,-1,-34*
C[C@@H]1CCCCO[C@H](CN(C)C(=O)c2ccccc2)[C@@H](C)CN([C@H](C)CO)C(=O)c2cc(NC(=O)C3CCCCC3)ccc2O1,-2,51,.,0
Cc1ccn2cc(-c3cccc(S(=O)(=O)N4CCCC4)c3)nc2c1,-2,-3,-16,-25*
SMILES,CFTR F508del cor,Cneo AK release,CaV13 ICDI inh,Ecoli rRNA inh
COc1ccc2c3c(n(C)c2c1)[C@H](CO)N(C(=O)Cc1ccccc1)CC31CN(C(C)=O)C1,-1,.,.,-3
COc1ccc(C#Cc2ccc([C@H]3[C@H]4CN(C(=O)c5ccncc5)CCCCN4[C@H]3CO)cc2)cc1,9.3*,-1,.,-2
Cc1nn(-c2ccccc2)c(Cl)c1CN(C(=O)CCl)c1ccc(Cl)cc1,.,-1,-16,-32*
OCC1CCCN(C(=S)Nc2ccc(OC(F)F)cc2)C1 (stereo not drawn),-2,-2,-5,-7
CSc1ccccc1NC(=S)N/N=C/c1cccn1Cc1ccc(F)cc1,2,.,-9,-21*
COC(=O)C1=CN(CCOC23CC4CC(CC(C4)C2)C3)C=C(C(=O)OC)C1c1ccsc1,3,.,10,13
O=C(Nc1cscc1S(=O)(=O)c1ccccc1)c1ccccc1Cl,2,-1,-2,-22*
CC(C)NC(=O)Nc1ccc2c(c1)CC(=O)N([C@@H](C)CO)C[C@@H](C)[C@@H](CN(C)S(=O)(=O)c1ccc(Cl)cc1)O2,-3,102*,.,-3
CCOC(=O)c1cnc2c(c(C)nn2C)c1Oc1ccccc1F,0,.,-4,-32*
O=C(NC[C@H]1N[C@H](CO)[C@@H]1c1ccc(C2=CCCC2)cc1)C1CCC1,3,.,.,0
O=C(C[C@H]1CC[C@@H]2[C@H](COC[C@H](O)CN2Cc2cccc(-c3ccncc3)c2)O1)N1CCCCC1,-2,-2,.,-6

# Screening data: PubChem BioAssay, Broad Institute
